Measurements as given in ChEMBL document CHEMBL1142013, “Tryptamine and homotryptamine-based sulfonamides as potent and selective inhibitors of 15-lipoxygenase” (Bioorg Med Chem Lett, 2005).

Tests used:
[1] = target: T1, Polyunsaturated fatty acid lipoxygenase ALOX15 (Oryctolagus cuniculus, UniProt P12530); assay: Inhibitory concentration against rabbit reticulocyte 15-lipoxygenase with substrate arachidonic acid
T1 sequence (P12530 whole entry): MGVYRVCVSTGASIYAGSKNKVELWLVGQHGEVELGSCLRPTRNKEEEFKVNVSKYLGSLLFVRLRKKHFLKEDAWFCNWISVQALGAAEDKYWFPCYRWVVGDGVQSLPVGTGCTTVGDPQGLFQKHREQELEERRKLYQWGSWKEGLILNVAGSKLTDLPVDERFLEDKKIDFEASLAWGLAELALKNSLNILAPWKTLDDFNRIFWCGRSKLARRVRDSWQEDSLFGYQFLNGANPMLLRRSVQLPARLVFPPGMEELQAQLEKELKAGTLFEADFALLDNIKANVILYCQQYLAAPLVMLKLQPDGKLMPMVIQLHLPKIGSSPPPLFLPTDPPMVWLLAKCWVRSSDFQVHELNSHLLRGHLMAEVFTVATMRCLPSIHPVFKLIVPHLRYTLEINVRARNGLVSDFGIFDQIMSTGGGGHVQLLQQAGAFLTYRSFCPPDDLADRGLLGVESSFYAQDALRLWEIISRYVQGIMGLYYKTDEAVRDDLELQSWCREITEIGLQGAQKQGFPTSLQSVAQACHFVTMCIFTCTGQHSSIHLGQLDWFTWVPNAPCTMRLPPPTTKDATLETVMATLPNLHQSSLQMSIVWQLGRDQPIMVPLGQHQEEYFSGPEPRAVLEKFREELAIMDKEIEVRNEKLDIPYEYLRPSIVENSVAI
Summary of the method: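 Purified rabbit reticulocyte 15-LO, isolated from phenylhydrazine-treated rabbits, with arachidonic acid as the substrate. IC50 comes from a colorimetric read-out in which the 15-HPETE product oxidizes Fe²⁺ under mildly acidic conditions. Many values were also verified by the spectrophotometric diene-formation rate (A₂₃₄).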

[2] = target: T2, Polyunsaturated fatty acid lipoxygenase ALOX12 (Homo sapiens, UniProt P18054); assay: Inhibitory concentration against human platelet-derived 12-lipoxygenase
T2 sequence (P18054 whole entry): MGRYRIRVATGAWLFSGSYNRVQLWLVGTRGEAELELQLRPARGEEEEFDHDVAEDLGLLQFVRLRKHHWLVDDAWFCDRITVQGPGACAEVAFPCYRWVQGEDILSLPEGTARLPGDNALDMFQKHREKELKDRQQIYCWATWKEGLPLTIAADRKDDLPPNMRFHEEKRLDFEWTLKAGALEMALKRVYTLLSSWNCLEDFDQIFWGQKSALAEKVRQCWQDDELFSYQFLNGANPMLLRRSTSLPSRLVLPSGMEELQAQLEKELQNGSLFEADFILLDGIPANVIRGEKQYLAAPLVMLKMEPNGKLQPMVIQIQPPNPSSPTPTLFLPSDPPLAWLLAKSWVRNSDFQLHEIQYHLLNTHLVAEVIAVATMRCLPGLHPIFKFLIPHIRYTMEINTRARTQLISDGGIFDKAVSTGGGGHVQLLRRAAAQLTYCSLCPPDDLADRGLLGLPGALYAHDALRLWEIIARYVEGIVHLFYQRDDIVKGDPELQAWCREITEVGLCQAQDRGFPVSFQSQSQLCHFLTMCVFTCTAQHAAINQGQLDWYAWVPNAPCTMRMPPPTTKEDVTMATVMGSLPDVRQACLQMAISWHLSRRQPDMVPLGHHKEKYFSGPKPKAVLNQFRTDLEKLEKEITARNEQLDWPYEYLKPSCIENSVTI

[3] = target: T3, Polyunsaturated fatty acid 5-lipoxygenase (Homo sapiens, UniProt P09917); assay: Inhibitory concentration against human 5-lipoxygenase
T3 sequence (P09917 whole entry): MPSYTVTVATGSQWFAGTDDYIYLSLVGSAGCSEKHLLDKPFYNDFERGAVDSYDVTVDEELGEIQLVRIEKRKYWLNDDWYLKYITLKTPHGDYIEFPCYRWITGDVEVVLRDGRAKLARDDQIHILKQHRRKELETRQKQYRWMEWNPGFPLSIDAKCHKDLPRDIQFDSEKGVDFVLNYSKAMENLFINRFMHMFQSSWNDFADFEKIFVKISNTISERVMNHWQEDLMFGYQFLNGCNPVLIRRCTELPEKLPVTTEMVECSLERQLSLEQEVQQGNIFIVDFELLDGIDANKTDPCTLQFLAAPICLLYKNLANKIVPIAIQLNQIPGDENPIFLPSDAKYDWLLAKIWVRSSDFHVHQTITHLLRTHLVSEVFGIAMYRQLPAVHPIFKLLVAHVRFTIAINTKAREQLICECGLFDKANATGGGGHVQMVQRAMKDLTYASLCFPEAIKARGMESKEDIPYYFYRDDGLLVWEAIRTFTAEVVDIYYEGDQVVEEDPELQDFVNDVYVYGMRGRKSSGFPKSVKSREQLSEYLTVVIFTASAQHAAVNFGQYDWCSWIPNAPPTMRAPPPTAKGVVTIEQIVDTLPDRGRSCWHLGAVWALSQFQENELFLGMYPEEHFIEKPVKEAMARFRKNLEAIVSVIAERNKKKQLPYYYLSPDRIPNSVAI
Summary of the method: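 Recombinant human 5-LO enzyme. Inhibition was followed by oxidation of arachidonic acid as the substrate. IC50 values were determined.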

[4] = target: T1, Polyunsaturated fatty acid lipoxygenase ALOX15; assay: Inhibitory concentration against isolated rabbit reticulocyte 15-lipoxygenase measured in the presence of linoleic acid
Summary of the method: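 15-LO was purified from reticulocytes of phenylhydrazine-treated rabbits. Linoleic acid was the substrate. In a colorimetric assay, the 13-HPODE product oxidizes Fe²⁺ under mildly acidic conditions, and IC50 is derived from this. Many values were also checked spectrophotometrically by the rate of diene formation (A₂₃₄).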

Row | Structure (SMILES) | IC50 [1] [nM] | IC50 [2] [µM] | IC50 [3] [µM] | IC50 [4] [nM]
1 | NNC(=O)c1ccc(S(=O)(=O)NCCc2c(-c3cc4ccccc4o3)[nH]c3ccccc23)cc1 | 135 | > 10 | 3.5 | 89
2 | CCCCCc1ccc(S(=O)(=O)NCCc2c(-c3ccc(OC)cc3)[nH]c3ccccc23)cc1 | 164 | > 10 | 8.9 | 37
